# Screening results as filed in PubChem.
# Biofilm kill mix: mixtures killing C. albicans biofilm; C. albicans biofilm persisters + clotrimazole, fluorescence viability; primary screen in compound mixtures of four per well; inhibition, % at 7.6 µM; 0.02% of 120,000 active; AID 1242;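 active means inhibition above 30.3% in the primary screen of four-compound pools, then above 30% when the compound was retested; inconclusive means passed the primary limit but could not be retested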;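 further: compounds exposed to preformed 24 h biofilms for 48 h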
#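 Incubation: 24 h biofilm formation, then 48 h compound exposure, 37 °C | Material: C. albicans biofilms | Buffer or medium: RPMI/MOPS medium, pH 7.0 | Measured by: 2-h Alamar Blue fluorescence, 535/590 nm excitation/emission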
# ROMK mod: human ROMK K+ channel modulation, primary screen; B-score at 10 µM; 2% of 130,000 active; P48048; AID 1918; Tet-inducible ROMK, thallium flux fluorescence; actives lie on both sides;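 active means signal ratio slope over the read window, or its plate-corrected B-score, at least 3 SD from the plate mean, either direction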;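 further: B-score of the F/F0 ratio slope over 7 to 12 s after thallium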
# Target sequence (P48048 whole entry, looked up): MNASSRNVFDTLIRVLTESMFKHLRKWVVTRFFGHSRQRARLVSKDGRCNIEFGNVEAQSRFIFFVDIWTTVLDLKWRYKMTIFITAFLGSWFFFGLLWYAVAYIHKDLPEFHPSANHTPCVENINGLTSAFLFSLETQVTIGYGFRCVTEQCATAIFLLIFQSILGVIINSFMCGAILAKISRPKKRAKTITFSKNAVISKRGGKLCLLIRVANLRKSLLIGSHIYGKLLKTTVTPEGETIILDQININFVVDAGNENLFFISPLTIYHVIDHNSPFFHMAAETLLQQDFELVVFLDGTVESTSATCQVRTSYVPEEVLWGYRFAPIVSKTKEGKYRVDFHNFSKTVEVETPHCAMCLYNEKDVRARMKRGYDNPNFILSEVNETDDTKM
# ROMK retest: confirmation of human ROMK potassium channel modulators; normalized thallium flux (F/F0 slope) at 10 µM; shares compounds with ROMK mod; ROMK thallium flux, fluorescence ratio; hits give low values; AID 1917; 54% of 3,000 active;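 active means Flux at 10 µM at least 3 SD below or above vehicle control mean in one or both replicates; inconclusive means no clear call, values can overlap the other calls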
# Numbers stand for hits; n = inactive; u = inconclusive; x = no result given. The full list was thinned out, with hits kept by preference.
SMILES,Biofilm kill mix,ROMK mod,ROMK retest
Cc1c(Cl)ccc2c1NC(=O)[C@]21N[C@@H](Cc2ccccc2)[C@H]2C(=O)N(c3ccc(F)cc3)C(=O)[C@H]21,x,n,x
CCCCOc1ccc(NC(=O)c2cc(F)c(F)cc2Cl)cc1,n,n,x
O=C(Oc1ccccc1N1CCOCC1)c1ccccc1,n,n,x
O=C(NCCc1ccc(F)cc1)c1cccs1,n,n,x
CCCCCn1c2c(c(=N)c3ccccc31)CCC2,n,n,x
Cc1c(NC(=O)/C(C#N)=C/c2ccc(-c3ccc(Cl)cc3)o2)c(=O)n(-c2ccccc2)n1C,n,-2.61,n
Cc1ccc(NC(=O)CNc2ccccc2CN(C)C2CCCCC2)cc1,n,n,x
CN(C)c1cccc2c(/C=N/O)ccc(N(C)C)c12,n,n,x
O=C(Nc1ccc(Cl)cn1)c1cccc(F)c1,x,n,x
CNC(=S)N(Cc1ccccc1)Cc1cccnc1,n,-12,n
O=C(O)c1ccc(OCc2cn3ccccc3n2)cc1,n,x,x
Cc1ccc(Nc2nnc(-c3ccc(N4CCOCC4)c([N+](=O)[O-])c3)c3ccccc23)cc1,n,x,x
Cc1nc(SCC(=O)NC(=O)NCCC(C)C)c2c(-c3cccs3)csc2n1,n,x,x
O=C(c1ccc(Cl)c(Cl)c1)N1CCC(=O)N(C(COCc2cccc(Cl)c2)Cc2ccccc2)CC1 (stereo unspecified),n,n,x
COc1ccc(C(=O)C(CCC(CNC(C)(C)C)C(=O)c2ccc(OC)cc2)CNC(C)(C)C)cc1 (stereo unspecified),n,x,0.066
CC1CC(C)CN(CCCNC(=O)c2csc3c2CCCC3)C1 (stereo unspecified),x,-3,0.064
CCCOc1ccc(-c2cc(C(=O)NCC3CCCO3)c3ccccc3n2)cc1 (stereo unspecified),n,-4.2,u
COc1ccc(Cl)cc1NC(=O)CNc1ccc(F)cc1C,n,x,x
CCn1cc(/C=N/NC(=O)c2cc3c(ccc4ccccc43)o2)c2ccccc21,x,n,x
COc1cccc(NC(=O)Nc2cnccn2)c1,n,n,x
CCc1cc2ccc(C)cc2nc1SCC(=O)Nc1cc(C)on1,n,x,x
CC(=O)c1ccc(-c2ccc(C(=O)N3CCCc4ccccc43)o2)cc1,n,-3.54,0.057
NCCc1nnc(SCc2c(Cl)cccc2Cl)o1,n,x,x
CCCCCn1c(=S)[nH]c2cc(C(=O)N3CCCC3)ccc2c1=O,n,n,x
Cc1cc(C)nc(N/N=C/c2ccccc2)n1,x,n,x
SMILES,Biofilm kill mix,ROMK mod,ROMK retest
Cc1ccccc1NC(=S)N(Cc1ccccc1)Cc1cccnc1,n,n,x
N=c1n(CCN2CCOCC2)c2ccccc2n1CC(O)COc1ccccc1 (stereo unspecified),x,n,x
CC(C)(C)NC(=O)CN(C(=O)CSc1nnc(COc2ccccc2)o1)c1cccc(F)c1,x,-2.7,u
COc1ccc(-c2cn3ccccc3n2)cc1,n,x,x
O=C(CN1CCNCC1)NCCSc1ccc(Cl)cc1,n,-2,0.068
CCC(NC(=O)N(Cc1ccccc1)Cc1ccc2c(c1)OCO2)(C(F)(F)F)C(F)(F)F,x,x,n
O=C(O)c1ccc(NC2=C/C(=N/S(=O)(=O)c3ccccc3)c3ccccc3C2=O)cc1,n,-3.4,0.052
CC1(C)CC(=O)C=C(NCc2ccc(Cl)c(Cl)c2)C1,x,n,x
Cc1ccc(SCCNC(=O)/C=C/c2ccc(Cl)cc2)cc1,n,n,x
CC(=O)Nc1ccc2oc(-c3ccccc3)nc2c1,n,n,x
CC(C)(C)c1ccc(OCC(O)CN(CCO)CC(O)Cn2ccc3ccccc32)cc1 (stereo unspecified),n,x,x
CCC(C)Oc1ccccc1C1CC(=O)NC2=C1C(=O)CCC2 (stereo unspecified),x,2.77,n
N#Cc1cnc(NOCc2ccc(Cl)cc2)nc1,n,-9.5,n
Cc1cc(C)nc(N/N=C/c2sccc2C)n1,n,-18.9,n
Cc1cccc(C(=O)N2CCc3cc(-c4nc(NC(=O)Cn5nnc6ccccc6c5=O)sc4C)ccc32)c1,n,x,x
CCOC(=O)C1CCN(c2ccc([N+](=O)[O-])c(C(C)=O)c2)CC1,n,-2.99,n
Cc1ccc(/C=N/NC(=O)CNC(=O)c2cccs2)o1,n,n,x
O=S1(=O)CCC(N=Cc2cc(Br)ccc2O)C1 (stereo unspecified),x,n,0.1
C=C(C)Cn1c(C2CC(=O)N(c3ccccc3F)C2)nc2ccccc21 (stereo unspecified),n,n,x
Cc1ccc(C(=O)N2CCC(C(=O)NCc3cccnc3)CC2)cc1,n,x,x
Cc1cccc(C(=O)N2CCC(=O)N(C(COCc3ccc(Cl)cc3)Cc3ccccc3)CC2)c1 (stereo unspecified),n,-3.5,0.048
O=C(O)c1ccc(CS(=O)(=O)c2cccc(C(F)(F)F)c2)o1,x,x,n
COc1cccc(-c2cc(-c3cccnc3)nc(N)c2C#N)c1,n,n,x
CN(C)/C=C(\C#N)c1nc2ccccc2[nH]1,x,n,x
CCN(CC)CCN1C(=O)C(=O)/C(=C(/O)c2c(C)[nH]c(C(=O)OC)c2C)C1c1ccc(OC)cc1 (stereo unspecified),x,n,x
